For 25 molecules, IC50, Activity and Ki results are on record in ChEMBL document CHEMBL1154934, “Identification of piperazine-bisamide GHSR antagonists for the treatment of obesity” (Bioorg Med Chem Lett, 2010).

Assay [1] concerns the target Growth hormone secretagogue receptor type 1 (Homo sapiens, UniProt Q92847). As to the kind of experiment: Antagonist activity at human GHSR expressed in CHOK1 cells assessed as inhibition of ghrelin-induced intracellular calcium flux by aequorin flash luminescence assay. It counts as functional, cell-based, CHO-K1. An outline of the steps:
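Aequorin flash luminescence in CHO-K1 cells stably co-expressing human ghrelin receptor and aequorin. […] IC50 values are means of three determinations.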

In assay [2] the target is Growth hormone secretagogue receptor type 1 (Rattus norvegicus) (UniProt O08725). Put plainly: Agonist activity at rat GHSR expressed in CHO cells assessed as increase in ghrelin-induced [3H]IP accumulation at 10 uM after 1 hr by scintillation counting relative to ghrelin. It counts as functional, cell-based. The method in brief: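 CHO cells stably expressing human or rat GHSR labelled 12 h with 3H-inositol (1 µCi/mL in DMEM), then exposed to ghrelin or compound at 37 °C for 1.0 h. Lysis with 20 mM formic acid, 4 °C, 4 h. Extract taken onto SPA beads, 12 h in the dark, then radioactivity counted. IP accumulation expressed as % of maximal ghrelin response at 10, 1.0 and 0.1 µM.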

Assay [3] deals with D(3) dopamine receptor (Homo sapiens, UniProt P35462). As to the kind of experiment: Inhibition of dopamine D3 receptor.
The target of assay [4] is Sodium-dependent dopamine transporter (Homo sapiens, UniProt Q01959). As to the kind of experiment: Inhibition of DAT.
The target of assay [5] is D(2) dopamine receptor (Homo sapiens, UniProt P14416). As to the kind of experiment: Inhibition of dopamine D2 receptor.
For assay [6], the target named is Kappa-type opioid receptor (Homo sapiens, UniProt P41145). Put plainly: Inhibition of kappa opioid receptor.
Assay [7] concerns the target Histamine H2 receptor (Homo sapiens, UniProt P25021). As to the kind of experiment: Inhibition of histamine H2 receptor.
Assay [8] concerns the target T1, 5-hydroxytryptamine receptor 2C (Homo sapiens, UniProt P28335).
T1 sequence (P28335 whole entry): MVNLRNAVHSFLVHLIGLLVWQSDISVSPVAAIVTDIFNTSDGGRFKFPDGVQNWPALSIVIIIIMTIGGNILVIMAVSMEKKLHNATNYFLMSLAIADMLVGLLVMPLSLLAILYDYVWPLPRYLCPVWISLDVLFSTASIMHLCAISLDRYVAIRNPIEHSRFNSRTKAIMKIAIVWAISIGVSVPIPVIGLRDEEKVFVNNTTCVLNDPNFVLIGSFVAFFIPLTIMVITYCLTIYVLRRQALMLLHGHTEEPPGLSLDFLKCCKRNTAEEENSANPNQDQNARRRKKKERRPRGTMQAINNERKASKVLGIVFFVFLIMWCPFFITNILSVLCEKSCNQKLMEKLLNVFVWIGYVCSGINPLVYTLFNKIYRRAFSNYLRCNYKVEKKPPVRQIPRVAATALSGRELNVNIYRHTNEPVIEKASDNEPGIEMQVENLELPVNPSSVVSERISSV
Put plainly: Inhibition of 5HT2C (receptor).

In assay [9] the target is Mu-type opioid receptor (Homo sapiens, UniProt P35372). Put plainly: Inhibition of mu opioid receptor.
Assay [10] addresses Sodium-dependent noradrenaline transporter (Homo sapiens, UniProt P23975). Put plainly: Inhibition of NET.
Assay [11] deals with 5-hydroxytryptamine receptor 2A (Homo sapiens, UniProt P28223). Put plainly: Inhibition of 5HT2A (receptor).
Assay [12] addresses Sodium-dependent serotonin transporter (Homo sapiens, UniProt P31645). Put plainly: Inhibition of SERT.
In assay [13] the target is T2, Alpha-2A adrenergic receptor (Homo sapiens, UniProt P08913).
T2 sequence (P08913 whole entry): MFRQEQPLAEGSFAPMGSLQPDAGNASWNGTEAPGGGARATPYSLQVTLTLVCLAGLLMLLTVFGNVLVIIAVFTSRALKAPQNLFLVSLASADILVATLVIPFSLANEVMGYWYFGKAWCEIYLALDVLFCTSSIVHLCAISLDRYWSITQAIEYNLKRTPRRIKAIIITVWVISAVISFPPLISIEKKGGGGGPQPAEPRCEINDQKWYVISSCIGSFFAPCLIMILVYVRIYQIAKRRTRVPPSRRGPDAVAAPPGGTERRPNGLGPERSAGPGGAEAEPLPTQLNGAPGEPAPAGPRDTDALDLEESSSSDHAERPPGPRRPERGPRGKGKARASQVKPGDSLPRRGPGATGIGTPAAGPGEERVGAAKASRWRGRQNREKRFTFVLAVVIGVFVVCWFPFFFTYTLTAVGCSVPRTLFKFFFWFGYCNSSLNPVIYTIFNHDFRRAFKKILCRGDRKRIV
Put plainly: Inhibition of alpha2A adrenergic receptor.

Assay [14] concerns the target Muscarinic acetylcholine receptor M3 (Homo sapiens, UniProt P20309). As to the kind of experiment: Inhibition of muscarinic M3 receptor.

Sequence of Histamine H2 receptor (P25021 whole entry): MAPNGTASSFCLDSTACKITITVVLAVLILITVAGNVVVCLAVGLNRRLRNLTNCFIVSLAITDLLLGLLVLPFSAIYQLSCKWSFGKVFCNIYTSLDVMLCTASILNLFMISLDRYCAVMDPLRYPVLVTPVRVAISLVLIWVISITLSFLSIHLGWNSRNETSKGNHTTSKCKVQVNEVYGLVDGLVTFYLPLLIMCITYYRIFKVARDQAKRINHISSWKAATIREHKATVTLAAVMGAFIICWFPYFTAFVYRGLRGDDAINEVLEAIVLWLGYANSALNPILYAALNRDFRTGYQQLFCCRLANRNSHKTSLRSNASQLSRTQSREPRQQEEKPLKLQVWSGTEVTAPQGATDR
Sequence of Sodium-dependent serotonin transporter (P31645 whole entry): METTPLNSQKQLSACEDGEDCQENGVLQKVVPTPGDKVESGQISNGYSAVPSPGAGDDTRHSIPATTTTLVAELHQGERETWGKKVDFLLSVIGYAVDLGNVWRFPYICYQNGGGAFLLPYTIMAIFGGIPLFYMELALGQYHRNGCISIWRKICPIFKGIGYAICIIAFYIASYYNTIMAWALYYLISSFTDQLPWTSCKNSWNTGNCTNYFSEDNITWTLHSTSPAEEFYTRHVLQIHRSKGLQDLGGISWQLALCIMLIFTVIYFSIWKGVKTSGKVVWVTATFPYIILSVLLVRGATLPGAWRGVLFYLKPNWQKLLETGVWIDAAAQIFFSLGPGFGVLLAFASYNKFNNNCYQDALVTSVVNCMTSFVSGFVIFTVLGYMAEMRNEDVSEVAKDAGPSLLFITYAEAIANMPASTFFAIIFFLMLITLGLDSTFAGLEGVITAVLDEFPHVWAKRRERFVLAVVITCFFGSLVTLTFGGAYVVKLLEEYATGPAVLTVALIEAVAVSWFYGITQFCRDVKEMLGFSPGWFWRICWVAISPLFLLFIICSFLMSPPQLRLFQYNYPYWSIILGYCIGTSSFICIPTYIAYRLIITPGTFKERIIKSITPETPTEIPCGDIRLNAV
Sequence of Muscarinic acetylcholine receptor M3 (P20309 whole entry): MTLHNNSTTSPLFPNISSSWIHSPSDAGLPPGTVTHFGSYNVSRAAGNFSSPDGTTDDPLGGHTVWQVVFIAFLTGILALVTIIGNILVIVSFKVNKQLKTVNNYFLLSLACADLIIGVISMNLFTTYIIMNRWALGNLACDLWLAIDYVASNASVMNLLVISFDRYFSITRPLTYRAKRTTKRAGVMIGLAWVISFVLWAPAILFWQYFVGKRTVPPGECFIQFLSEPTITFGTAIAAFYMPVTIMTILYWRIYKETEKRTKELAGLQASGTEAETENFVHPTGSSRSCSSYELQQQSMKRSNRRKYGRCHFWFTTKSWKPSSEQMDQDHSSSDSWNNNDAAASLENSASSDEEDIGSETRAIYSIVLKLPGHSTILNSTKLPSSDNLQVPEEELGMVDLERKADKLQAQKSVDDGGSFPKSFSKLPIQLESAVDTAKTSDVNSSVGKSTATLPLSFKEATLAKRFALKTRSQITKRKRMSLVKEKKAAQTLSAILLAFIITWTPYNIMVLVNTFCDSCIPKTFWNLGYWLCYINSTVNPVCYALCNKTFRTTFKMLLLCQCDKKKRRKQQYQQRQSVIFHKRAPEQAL
Sequence of Sodium-dependent dopamine transporter (Q01959 whole entry): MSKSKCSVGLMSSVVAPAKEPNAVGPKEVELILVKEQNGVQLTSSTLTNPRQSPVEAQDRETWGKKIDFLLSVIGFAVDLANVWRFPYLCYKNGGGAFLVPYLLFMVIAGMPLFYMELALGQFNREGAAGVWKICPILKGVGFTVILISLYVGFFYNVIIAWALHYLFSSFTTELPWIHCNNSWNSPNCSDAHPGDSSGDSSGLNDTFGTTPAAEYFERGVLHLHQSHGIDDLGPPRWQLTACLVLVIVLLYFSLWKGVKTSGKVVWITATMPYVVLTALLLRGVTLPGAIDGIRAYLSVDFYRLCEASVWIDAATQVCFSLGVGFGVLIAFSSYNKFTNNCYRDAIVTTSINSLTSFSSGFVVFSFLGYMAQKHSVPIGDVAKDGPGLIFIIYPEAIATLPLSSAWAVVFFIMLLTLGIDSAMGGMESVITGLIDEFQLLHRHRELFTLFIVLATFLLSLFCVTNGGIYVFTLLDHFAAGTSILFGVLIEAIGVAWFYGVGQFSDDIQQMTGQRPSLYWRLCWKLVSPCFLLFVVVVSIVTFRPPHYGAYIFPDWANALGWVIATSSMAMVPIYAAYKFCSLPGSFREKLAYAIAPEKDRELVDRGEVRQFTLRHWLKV
Sequence of Growth hormone secretagogue receptor type 1 (Rattus norvegicus) (O08725 whole entry): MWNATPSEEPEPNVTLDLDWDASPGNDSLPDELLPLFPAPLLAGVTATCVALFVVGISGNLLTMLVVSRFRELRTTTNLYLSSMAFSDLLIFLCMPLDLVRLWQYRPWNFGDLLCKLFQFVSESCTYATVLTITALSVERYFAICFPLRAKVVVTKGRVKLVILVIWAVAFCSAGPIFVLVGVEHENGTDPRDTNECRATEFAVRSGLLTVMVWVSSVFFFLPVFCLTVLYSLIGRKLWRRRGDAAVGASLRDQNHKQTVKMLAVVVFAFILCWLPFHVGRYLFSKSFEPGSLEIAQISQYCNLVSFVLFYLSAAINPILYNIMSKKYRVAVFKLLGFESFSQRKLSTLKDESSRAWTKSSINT
Sequence of 5-hydroxytryptamine receptor 2A (P28223 whole entry): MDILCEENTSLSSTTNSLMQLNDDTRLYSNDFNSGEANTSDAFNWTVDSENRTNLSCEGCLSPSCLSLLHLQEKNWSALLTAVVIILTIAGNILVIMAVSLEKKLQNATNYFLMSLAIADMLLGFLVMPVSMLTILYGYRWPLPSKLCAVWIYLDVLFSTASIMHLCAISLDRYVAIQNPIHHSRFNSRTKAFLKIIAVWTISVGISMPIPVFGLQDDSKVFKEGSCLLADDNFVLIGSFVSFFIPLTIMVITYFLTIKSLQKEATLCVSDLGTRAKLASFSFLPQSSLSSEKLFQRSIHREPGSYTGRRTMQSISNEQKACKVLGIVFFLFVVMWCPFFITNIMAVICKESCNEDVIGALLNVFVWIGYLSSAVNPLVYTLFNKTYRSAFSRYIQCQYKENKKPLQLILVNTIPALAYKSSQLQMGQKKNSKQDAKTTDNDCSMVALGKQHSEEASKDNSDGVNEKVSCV
Sequence of Sodium-dependent noradrenaline transporter (P23975 whole entry): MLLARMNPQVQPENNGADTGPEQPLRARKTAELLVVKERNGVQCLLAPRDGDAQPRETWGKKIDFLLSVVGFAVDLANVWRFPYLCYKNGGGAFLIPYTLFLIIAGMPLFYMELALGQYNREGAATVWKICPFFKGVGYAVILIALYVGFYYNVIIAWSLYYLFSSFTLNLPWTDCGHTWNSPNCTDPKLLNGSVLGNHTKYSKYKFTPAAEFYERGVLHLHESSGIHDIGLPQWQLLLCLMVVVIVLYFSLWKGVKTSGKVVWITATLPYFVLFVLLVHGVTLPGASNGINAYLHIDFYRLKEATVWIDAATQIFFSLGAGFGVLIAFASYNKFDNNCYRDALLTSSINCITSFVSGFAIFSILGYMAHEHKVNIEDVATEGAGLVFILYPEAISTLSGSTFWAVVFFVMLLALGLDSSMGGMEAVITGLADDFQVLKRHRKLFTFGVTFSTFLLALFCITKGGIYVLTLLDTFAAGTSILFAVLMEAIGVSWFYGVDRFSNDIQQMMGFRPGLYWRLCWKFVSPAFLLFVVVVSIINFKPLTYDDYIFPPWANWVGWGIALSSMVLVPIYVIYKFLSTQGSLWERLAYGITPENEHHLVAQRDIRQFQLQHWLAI
Sequence of Growth hormone secretagogue receptor type 1 (Q92847 whole entry): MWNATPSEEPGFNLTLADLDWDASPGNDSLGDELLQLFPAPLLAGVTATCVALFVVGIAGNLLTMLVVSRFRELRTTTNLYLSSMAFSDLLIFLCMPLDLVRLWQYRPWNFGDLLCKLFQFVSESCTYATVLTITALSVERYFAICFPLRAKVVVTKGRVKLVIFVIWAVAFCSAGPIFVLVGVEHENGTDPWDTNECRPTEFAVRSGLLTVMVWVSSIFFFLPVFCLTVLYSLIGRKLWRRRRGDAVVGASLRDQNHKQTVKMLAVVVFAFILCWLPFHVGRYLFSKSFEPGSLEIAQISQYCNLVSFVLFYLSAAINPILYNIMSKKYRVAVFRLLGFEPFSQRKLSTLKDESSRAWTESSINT
Sequence of Mu-type opioid receptor (P35372 whole entry): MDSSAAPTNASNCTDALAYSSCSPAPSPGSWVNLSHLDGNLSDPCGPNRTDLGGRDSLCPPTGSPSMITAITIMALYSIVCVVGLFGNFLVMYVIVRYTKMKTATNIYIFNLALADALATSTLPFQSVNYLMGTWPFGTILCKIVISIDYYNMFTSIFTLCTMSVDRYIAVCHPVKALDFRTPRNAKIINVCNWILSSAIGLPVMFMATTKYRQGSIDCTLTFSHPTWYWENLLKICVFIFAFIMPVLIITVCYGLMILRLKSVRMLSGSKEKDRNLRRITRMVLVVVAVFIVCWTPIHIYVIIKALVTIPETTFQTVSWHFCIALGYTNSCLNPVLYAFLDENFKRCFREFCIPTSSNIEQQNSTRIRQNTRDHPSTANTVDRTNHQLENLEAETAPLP
Sequence of D(2) dopamine receptor (P14416 whole entry): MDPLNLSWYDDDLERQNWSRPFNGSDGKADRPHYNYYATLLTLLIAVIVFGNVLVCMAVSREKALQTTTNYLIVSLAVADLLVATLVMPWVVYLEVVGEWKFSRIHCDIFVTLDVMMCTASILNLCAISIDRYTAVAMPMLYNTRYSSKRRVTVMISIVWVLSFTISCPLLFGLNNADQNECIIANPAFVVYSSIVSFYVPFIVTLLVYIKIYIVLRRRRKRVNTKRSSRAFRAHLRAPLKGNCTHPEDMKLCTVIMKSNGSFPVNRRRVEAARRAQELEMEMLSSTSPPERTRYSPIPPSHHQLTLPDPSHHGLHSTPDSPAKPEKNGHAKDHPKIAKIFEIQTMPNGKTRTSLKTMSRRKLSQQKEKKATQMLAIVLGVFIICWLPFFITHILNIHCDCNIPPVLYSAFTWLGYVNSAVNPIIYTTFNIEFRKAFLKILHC

Usually IC50 stands for the concentration that inhibits the measured activity by half. Turning to `COc1cccc(-c2ccc(C(=O)N3CCN(C(=O)c4ccc5cc[nH]c5c4)CC3)cc2)c1`, the IC50 in assay [1] is 25 nM.
For the molecule `C[C@H]1CN(C(=O)c2ccc(-c3ccccc3)cc2F)CCN1C(=O)c1ccc2cc[nH]c2c1`, the Activity in assay [2] stood at 43%. In assay [1], the IC50 was 17.7 nM.
Consider `C[C@H]1CN(C(=O)c2ccc(-c3ccccc3Cl)cn2)CCN1C(=O)c1ccc2cc[nH]c2c1`, for which the Activity in [2] was 18%. Also, the IC50 in [1] was determined as 37.2 nM.
On to `O=C(c1ccc(-c2ccccc2)cc1)N1CCCN(C(=O)c2ccc3cc[nH]c3c2)CC1`, for which the IC50 in assay [1] was found to be 6500 nM.
The Ki is a dissociation constant, usually derived from enzyme kinetics or from competition with a known ligand. Higher therefore signals lower affinity. With `COc1cccc(-c2ccc(C(=O)N3CCN(C(=O)c4ccc5cc[nH]c5c4)[C@H](C)C3)cc2)c1`, the Ki in [3], in assay [4], in assay [5], in assay [6], in assay [7] and in assay [8] was over 10 µM each time. For the same molecule, the Ki in [9], in assay [10], in assay [11], in assay [12], in assay [13] and in assay [14] was over 10 µM throughout. In addition, the IC50 in assay [1] came to 640 nM.
With `COc1cccc(-c2ccc(C(=O)N3CCN(C(=O)c4ccc5cc[nH]c5c4)C[C@H]3C)cc2)c1`, the IC50 in [1] came to 68 nM.
Take `C[C@H]1CN(C(=O)c2ccc(-c3ccncc3)cc2)CCN1C(=O)c1ccc2cc[nH]c2c1`: the Activity in assay [2] was -2%. For the same molecule, the IC50 in assay [1] is 12.7 nM.
The like results for `C[C@H]1CN(C(=O)c2ccc(-c3ccccc3Cl)nc2)CCN1C(=O)c1ccc2cc[nH]c2c1` were, in that order, 14% and 13 nM.
Turning to `C[C@H]1CN(C(=O)c2ccc(-c3cncs3)cc2)CCN1C(=O)c1ccc2cc[nH]c2c1`, in assay [2], the Activity was 5%. For the same molecule, the IC50 in assay [1] was determined as 65 nM.
On the same counts, the results for `C[C@H]1CN(C(=O)c2csc(-c3ccccc3F)n2)CCN1C(=O)c1ccc2cc[nH]c2c1` are 14% and 33.7 nM.
`COc1ccccc1-c1ccc(C(=O)N2CCN(C(=O)c3ccc4cc[nH]c4c3)[C@@H](C)C2)cc1`: the Ki in [3], in assay [4], in assay [5], in assay [6], in [7] and in [8] was over 10 µM throughout. Further, the Ki in assay [9], in [10], in assay [11], in assay [12], in assay [13] and in assay [14] was over 10 µM each time. Also, in assay [1], the IC50 was determined as 26 nM.
In the case of `C[C@H]1CN(C(=O)c2ccc(-c3cccc(F)c3)cc2)CCN1C(=O)c1ccc2cc[nH]c2c1`, the Ki in assay [3], in assay [4], in assay [5], in assay [6], in [7] and in assay [8] was over 10 µM throughout. The Ki in [9], in assay [10], in assay [11], in [12], in assay [13] and in assay [14] was over 10 µM each time. Also, in assay [1], the IC50 was found to be 147 nM.
Regarding `Cc1ccccc1-c1ccc(C(=O)N2CCN(C(=O)c3ccc4cc[nH]c4c3)[C@@H](C)C2)cc1F`, the Activity in [2] came out at 16%. Besides, the IC50 in assay [1] stood at 9 nM.
`C[C@H]1CN(C(=O)c2ccc(-c3cccc(OC(F)(F)F)c3)cc2)CCN1C(=O)c1ccc2cc[nH]c2c1`: the Ki in assay [3], in assay [4], in assay [5], in assay [6], in assay [7] and in [8] was over 10 µM each time. Besides, the Ki in assay [9], in assay [10], in assay [11], in assay [12], in [13] and in assay [14] was over 10 µM in each case. The IC50 in [1] was determined as 46.5 nM.
For the molecule `Cc1cc(-c2ccccc2)ccc1C(=O)N1CCN(C(=O)c2ccc3cc[nH]c3c2)[C@@H](C)C1`, the Activity in assay [2] turned out to be 36%. Also, the IC50 in [1] was 14.3 nM.
For `C[C@H]1CN(C(=O)c2ccc(N3CCOCC3)cc2)CCN1C(=O)c1ccc2cc[nH]c2c1`, in [1], the IC50 worked out at 339 nM.
`C[C@H]1CN(C(=O)c2ccc(-c3ccccn3)cc2)CCN1C(=O)c1ccc2cc[nH]c2c1`: the Activity in assay [2] stood at 12%. In addition, the IC50 in assay [1] is 42.2 nM.
Consider `COc1cccc(-c2ccc(C(=O)N3CCN(C(=O)c4ccc5cc[nH]c5c4)C[C@@H]3C)cc2)c1`, for which the IC50 in assay [1] came out at 280 nM.
For the molecule `C[C@H]1CN(C(=O)c2ccc(-c3cccc(C(F)(F)F)c3)cc2)CCN1C(=O)c1ccc2cc[nH]c2c1`, the Ki in assay [3], in [4], in assay [5], in assay [6], in [7] and in assay [8] was over 10 µM throughout. The Ki in assay [9], in [10], in [11], in assay [12], in [13] and in assay [14] was over 10 µM throughout. Besides, the IC50 in [1] was 77 nM.
On to `Cc1noc(C)c1-c1ccc(C(=O)N2CCN(C(=O)c3ccc4cc[nH]c4c3)[C@@H](C)C2)cc1`, for which the Activity in [2] was 5%. Further, the IC50 in assay [1] stood at 245 nM.
On the same counts, the results for `C[C@H]1CN(C(=O)c2ccc(-c3ccccc3)nc2)CCN1C(=O)c1ccc2cc[nH]c2c1` are 19% and 20 nM.
In the case of `C[C@H]1CN(C(=O)c2ccc(-c3ccc(F)cc3)cc2)CCN1C(=O)c1ccc2cc[nH]c2c1`, the Ki in assay [3], in assay [4], in [5], in assay [6], in assay [7] and in assay [8] was over 10 µM throughout. The Ki in [9], in assay [10], in assay [11], in assay [12], in assay [13] and in assay [14] was over 10 µM throughout. The IC50 in [1] was determined as 64 nM.
On to `C[C@H]1CN(C(=O)c2ccc(-c3ccc(OC(F)(F)F)cc3)cc2)CCN1C(=O)c1ccc2cc[nH]c2c1`, for which the Ki in assay [3], in assay [4], in assay [5], in [6], in assay [7] and in [8] was over 10 µM each time. The Ki in assay [9], in assay [10], in assay [11], in assay [12], in assay [13] and in assay [14] was over 10 µM in each case. The IC50 in [1] worked out at 136 nM.
As to `C[C@H]1CN(C(=O)c2ccc(-c3cccnc3)cc2)CCN1C(=O)c1ccc2cc[nH]c2c1`, the Activity in assay [2] was 21%. Moreover, the IC50 in assay [1] is 143 nM.
The like results for `C[C@H]1CN(C(=O)c2ccc(-c3cn[nH]c3)cc2)CCN1C(=O)c1ccc2cc[nH]c2c1` were, in that order, 17% and 123 nM.
